Source: publication PMC6487498 (Toxicology and applied pharmacology, 2018)

Experiments:
[1] = test system: LPS-activated RAW264.7 macrophages; experiment: Nitric oxide production; format: cell-based, mouse; conditions: for effect of co-incubation on NO reduction by RID-B: ligand 5 μM with RID-B 1 μM
human CB2 receptors [2] = molecular target: T1, human CB2 receptors (Homo sapiens, UniProt P34972); experiment: Competition receptor binding vs [3H]CP-55,940, CHO-hCB2 membranes
[3] = test system: RAW264.7 mouse macrophage cells; experiment: Cell viability; format: cell-based; conditions: for effect of co-incubation on RID-B cytotoxicity: with RID-B 10 μM, LPS 500 ng/ml
human CB2 receptors [4] = molecular target: T1, human CB2 receptors; experiment: Forskolin-stimulated adenylyl cyclase activity in CHO-hCB2 cells; format: cell-based
[5] = test system: primary bone marrow macrophages; experiment: Osteoclast differentiation with TRAP staining; format: cell-based, mouse; conditions: for number of osteoclasts: N = 4; for effect on osteoclast development, ligand alone: receptor-saturating concentration, without RID-B; for effect of co-incubation on anti-osteoclastogenic effect of RID-B: with RID-B 300 nM
[6] = test system: LPS-activated RAW264.7 macrophages; experiment: IL-6 release; format: cell-based, mouse; conditions: LPS 500 ng/ml, 48 h
human CB1 receptors = human CB1 receptors (Homo sapiens, UniProt P21554); experiment: Competition receptor binding vs [3H]CP-55,940, CHO-hCB1 membranes; conditions: RID-B 1 μM; radioligand 0.2 nM; initial binding screen, data not shown
[7] = test system: LPS-activated RAW264.7 macrophages; experiment: IL-1α release; format: cell-based, mouse; conditions: RID-B 1 μM; LPS 500 ng/ml, 48 h
Summary of the method: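 RAW264.7 mouse macrophages pre-incubated 1 h with test compound, then stimulated with LPS 500 ng/ml for 48 h. Media collected and stored at −20 °C. Mouse IL-1α measured by ELISA kit per manufacturer's instructions.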

[8] = test system: LPS-activated RAW264.7 macrophages; experiment: TNF-α release; format: cell-based, mouse; conditions: LPS 500 ng/ml, 48 h; for effect of co-incubation with RID-B on TNF-α levels: ligand with RID-B
[9] = test system: CHO cells devoid of CB2 receptors; experiment: G-protein activity in CHO cells devoid of CB2 receptors; format: biochemical, Chinese hamster; conditions: data not shown
[10] = test system: CHO cells not expressing cannabinoid receptors; experiment: Intracellular cAMP in CHO cells not expressing cannabinoid receptors; format: cell-based, Chinese hamster; conditions: data not shown
human CB2 receptors [11] = molecular target: T1, human CB2 receptors; experiment: [35S]GTPγS binding; format: biochemical

T1 sequence (P34972 whole entry): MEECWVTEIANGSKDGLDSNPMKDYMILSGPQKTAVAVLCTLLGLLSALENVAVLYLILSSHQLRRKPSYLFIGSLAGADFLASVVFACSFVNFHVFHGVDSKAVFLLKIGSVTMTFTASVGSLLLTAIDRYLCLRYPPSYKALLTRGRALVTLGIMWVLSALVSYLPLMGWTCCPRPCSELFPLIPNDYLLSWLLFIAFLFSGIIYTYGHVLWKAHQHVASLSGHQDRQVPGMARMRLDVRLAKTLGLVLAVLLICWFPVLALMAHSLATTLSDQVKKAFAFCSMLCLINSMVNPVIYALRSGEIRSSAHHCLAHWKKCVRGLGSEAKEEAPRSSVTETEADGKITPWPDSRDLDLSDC
Sequence of human CB1 receptors (P21554 whole entry): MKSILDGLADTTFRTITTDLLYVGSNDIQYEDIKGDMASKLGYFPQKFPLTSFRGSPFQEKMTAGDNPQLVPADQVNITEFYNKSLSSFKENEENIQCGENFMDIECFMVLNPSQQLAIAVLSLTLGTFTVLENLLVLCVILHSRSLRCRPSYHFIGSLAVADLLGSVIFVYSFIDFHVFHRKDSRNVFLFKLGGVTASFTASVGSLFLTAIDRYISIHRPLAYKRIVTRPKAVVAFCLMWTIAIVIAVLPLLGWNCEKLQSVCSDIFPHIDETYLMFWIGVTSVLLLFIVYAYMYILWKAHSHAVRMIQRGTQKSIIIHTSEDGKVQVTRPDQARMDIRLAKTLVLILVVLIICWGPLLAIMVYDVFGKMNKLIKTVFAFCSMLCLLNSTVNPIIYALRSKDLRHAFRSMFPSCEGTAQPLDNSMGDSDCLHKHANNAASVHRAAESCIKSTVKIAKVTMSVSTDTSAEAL

Question: For `CCC(=C(c1ccc(OCCN2CCCC2)cc1)c1ccc(OCCN2CCCC2)cc1)c1ccccc1` [RID-B, ridaifen-B], which “effect on EC50 values of LPS for NO production” value ([1]; RID-B 300 nM, 500 nM, 1 μM) is on record?
Answer: did not alter the EC50 values of LPS

Question: What about the “reduction of NO production vs cells treated only with LPS” value ([1]; RID-B 1 μM alone, LPS 500 ng/ml, 48 h, N = 10) of the same compound?
Answer: 30.1 ± 5.1%

Question: What about the NO reduction ([1]; RID-B 1 μM co-incubated with CP-55,940 2 μM, LPS 500 ng/ml, 48 h, N = 10) of the same compound?
Answer: 9.3 ± 4.6%

Question: And the “NO levels reduced to” value ([1]; RID-B 1 μM co-incubated with JWH-015 5 μM, LPS 500 ng/ml, 48 h, N = 4)?
Answer: 51.1 ± 6.4%

Question: What about the “Emax of LPS-induced NO production” value ([1]; co-incubation with RID-B 300 nM, 48 h, N = 3) of the same compound?
Answer: 19.4 ± 3.8 µM

Question: And the “Emax of LPS-induced NO production” value ([1]; co-incubation with RID-B 500 nM, 48 h, N = 3)?
Answer: 22.0 ± 9.9 µM

Question: What about the “Emax of LPS-induced NO production” value ([1]; co-incubation with RID-B 1 μM, 48 h, N = 4) of the same compound?
Answer: 18.2 ± 4.7 µM

Question: And the “displacement of [3H]-CP-55,940 from human CB2 receptors” value (human CB2 receptors [2]; RID-B 1 μM, radioligand 0.2 nM, initial binding screen, data not shown)?
Answer: > 50%

Question: And the “selectivity (affinity) for CB2 over CB1 receptors” value (human CB2 receptors [2]; ratio of Ki values)?
Answer: 17 fold

Question: And the “decrease of cell viability” value ([3]; RID-B 10 μM alone, 4 h exposure to LPS, N = 4)?
Answer: 34.0 ± 5.4%

Question: What about the “effect on cell viability” value ([3]; RID-B 1 or 3 μM, forty-eight hour exposure to LPS 500 ng/ml) of the same compound?
Answer: no effect on cell viability

Question: What about the “Imax, increase of adenylyl cyclase activity (elevated cAMP levels)” value (human CB2 receptors [4]; 10 μM forskolin, inverse agonism, N = 3) of the same compound?
Answer: 398 ± 30%

Question: What about the “decrease in the potency of WIN-55,212-2 to inhibit adenylyl cyclase activity” value (human CB2 receptors [4]; RID-B 3 μM co-incubation, efficacy unchanged, parallel rightward shift) of the same compound?
Answer: 11.2 fold

Question: What about the Kb (human CB2 receptors [4]; read-out: antagonist dissociation constant (Kb), RID-B 3 μM against WIN-55,212-2, N = 3) of the same compound?
Answer: 0.294 µM

Question: And the number of osteoclasts ([5]; RID-B 300 nM alone, vehicle 339.1 ± 15.6)?
Answer: 174.4 ± 19.2 osteoclasts per well

Question: What about the number of osteoclasts ([5]; RID-B 300 nM co-incubated with AM-630) of the same compound?
Answer: 94.6 ± 15.6 osteoclasts per well

Question: What about the “maximal decrease in the number of osteoclasts” value ([5]; RID-B 300 nM, M-CSF and RANKL, 4 days, drugs on days 2 and 3) of the same compound?
Answer: 48.6%

Question: And the “reduction of LPS-induced IL-6 increase” value ([6]; RID-B 1 μM)?
Answer: 45%

Question: What about the IL-6 level ([6]; RID-B 1 μM, N = 4) of the same compound?
Answer: 349.9 ± 34.9 pg/mL

Question: And the “displacement of [3H]-CP-55,940 from human CB1 receptors” value (human CB1 receptors)?
Answer: > 50%

Question: And the IL-1α level [7]?
Answer: 73.1 ± 4.7 pg/mL

Question: And the “reduction of IL-1α level” value [7]?
Answer: 52.3%

Question: What about the “effect on TNF-α levels” value ([8]; RID-B 1 μM) of the same compound?
Answer: slight but non-significant increase in TNF-α levels

Question: And the “effect on G-protein activity” value [9]?
Answer: no effect on G-protein activity

Question: And the “effect on intracellular cAMP levels” value [10]?
Answer: does not alter intracellular cAMP levels

Question: What about the “G-protein activation Imax (decrease below basal levels)” value (human CB2 receptors [11]; inverse agonism, N = 3) of the same compound?
Answer: −31.2 ± 0.37%

Question: What does the source list for `CCCn1c(C)c(C(=O)c2cccc3ccccc23)c2ccccc21` [JWH-015]?
Answer: effect on osteoclast development, ligand alone [5]: significantly reduce osteoclast development; effect of co-incubation on anti-osteoclastogenic effect of RID-B [5]: little consequence on the effects of RID-B; effect of co-incubation with RID-B on TNF-α levels [8]: have no effect

Question: With SR-144528 [reference compound] as the compound, how does the “effect of co-incubation on NO reduction by RID-B” value (shortened to “effect … on NO reduction by RID-B”) ([1]; LPS 500 ng/ml, 48 h) read?
Answer: did not alter NO levels compared to RID-B administered alone

Question: Which “effect … on NO reduction by RID-B” value ([1]; LPS 500 ng/ml, 48 h) does the source give for `Cc1c(C(=O)NN2CCOCC2)nn(-c2ccc(Cl)cc2Cl)c1-c1ccc(I)cc1` [AM-281] here?
Answer: did not alter NO levels compared to RID-B administered alone

Question: What about the “effect of co-incubation on RID-B cytotoxicity” value [3] of the same compound?
Answer: attenuated

Question: And the “effect on osteoclast development, ligand alone” value [5]?
Answer: significantly reduce osteoclast development

Question: What about the “effect of co-incubation on anti-osteoclastogenic effect of RID-B” value [5] of the same compound?
Answer: little consequence on the effects of RID-B

Question: What about the “IL-6 level, ligand alone” value ([6]; without RID-B, N = 4) of the same compound?
Answer: 1040 ± 119.4 pg/mL

Question: And the “TNF-α level, ligand alone” value ([8]; without RID-B, N = 4)?
Answer: 21.3 ± 0.21 ng/mL

Question: What about the “effect of co-incubation with RID-B on TNF-α levels” value (from here on “effect of co-incubation with RID-B”) [8] of the same compound?
Answer: significantly increases TNF-α levels

Question: For `COc1ccc(C(=O)c2c(C)n(CCN3CCOCC3)c3cc(I)ccc23)cc1` [AM-630], which “effect … on NO reduction by RID-B” value ([1]; LPS 500 ng/ml, 48 h) is on record?
Answer: did not alter NO levels compared to RID-B administered alone

Question: And the number of osteoclasts ([5]; AM-630 alone (1 μM in Fig. 7), vehicle 339.1 ± 15.6)?
Answer: 168.1 ± 15.4 osteoclasts per well

Question: And the “effect of co-incubation with RID-B” value [8]?
Answer: significantly increases TNF-α levels

Question: With `CCCCCCC(C)(C)c1ccc(C2CC(O)CCC2CCCO)c(O)c1` (stereo not drawn) [CP-55,940, 5-(1,1-dimethylheptyl)-2-[5-hydroxy-2-(3-hydroxypropyl)cyclohexyl]phenol] as the compound, how does the “effect of co-incubation on RID-B cytotoxicity” value [3] read?
Answer: attenuated

Question: And the “effect on osteoclast development, ligand alone” value [5]?
Answer: marginally reduced osteoclast formation

Question: And the “effect of co-incubation on anti-osteoclastogenic effect of RID-B” value [5]?
Answer: significantly attenuated the anti-osteoclastogenic effects produced by RID-B

Question: And the “effect of co-incubation with RID-B” value [8]?
Answer: have no effect

Question: And the Emax (human CB2 receptors [11]; read-out: G-protein activation Emax)?
Answer: 25.4 ± 3%
